In ChEMBL document CHEMBL4387700, “A novel, potent, and orally bioavailable thiazole HCV NS5A inhibitor for the treatment of hepatitis C virus” (Eur J Med Chem, 2019) one finds CC50 data, which are given here for 32 compounds.

As usually defined, the CC50 is the concentration that lowers cell viability or growth by half.

The data set in a line: Cytotoxicity against human HuH7 cells assessed as reduction in cell viability by MTS assay. In kind it is cell-based, Huh-7. In a few lines:
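Viability of Huh-7 cells was read by MTS assay.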
(In general: Tetrazolium dyes change colour on reduction, which living cells bring about.)

For `CCCC[C@@H](NC(=O)C1CC1)C(=O)N1CCC[C@H]1c1ncc(-c2ccc(-c3ccc(-c4cnc([C@@H]5CCCN5C(=O)[C@@H](CCCC)NC(=O)C5CC5)s4)cc3)cc2)s1`, the CC50 was more than 50 µM.
With `CCC(=O)N[C@H](C(=O)N1CCC[C@H]1c1ncc(-c2ccc(-c3ccc(-c4cnc([C@@H]5CCCN5C(=O)[C@H](NC(=O)CC)c5ccccc5)s4)cc3)cc2)s1)c1ccccc1` the figure was more than 50 µM.
As for `CCC(=O)N[C@@H](C(=O)N1CCC[C@H]1c1ncc(-c2ccc(-c3ccc(-c4cnc([C@@H]5CCCN5C(=O)[C@H](NC(=O)CC)c5ccccc5)s4)cc3)cc2)s1)c1ccccc1`, the half-maximal cytotoxic concentration (CC50) is more than 50 µM.
Consider `O=C(N[C@@H](C(=O)N1CCC[C@H]1c1ncc(-c2ccc(-c3ccc(-c4cnc([C@@H]5CCCN5C(=O)[C@H](NC(=O)c5ccncc5)c5ccccc5)s4)cc3)cc2)s1)c1ccccc1)c1ccncc1`, for which the CC50 was more than 50 µM.
`O=C(N[C@H](C(=O)N1CCC[C@H]1c1ncc(-c2ccc(-c3ccc(-c4cnc([C@@H]5CCCN5C(=O)[C@H](NC(=O)C5CCCC5)c5ccccc5)s4)cc3)cc2)s1)c1ccccc1)C1CCCC1`: the CC50 was more than 50 µM.
Take `O=C(N[C@H](C(=O)N1CCC[C@H]1c1ncc(-c2ccc(-c3ccc(-c4cnc([C@@H]5CCCN5C(=O)[C@H](NC(=O)c5ccccc5)c5ccccc5)s4)cc3)cc2)s1)c1ccccc1)c1ccccc1`: the CC50 is more than 50 µM.
For `O=C(N[C@H](C(=O)N1CCC[C@H]1c1ncc(-c2ccc(-c3ccc(-c4cnc([C@@H]5CCCN5C(=O)[C@H](NC(=O)C5CC5)c5ccccc5)s4)cc3)cc2)s1)c1ccccc1)C1CC1`, the half-maximal cytotoxic concentration (CC50) was more than 50 µM.
`CC(=O)N[C@H](C(=O)N1CCC[C@H]1c1ncc(-c2ccc(-c3ccc(-c4cnc([C@@H]5CCCN5C(=O)[C@H](NC(C)=O)c5ccccc5)s4)cc3)cc2)s1)c1ccccc1`: the CC50 is more than 50 µM.
Regarding `O=C(N[C@H](C(=O)N1CCC[C@H]1c1ncc(-c2ccc(-c3ccc(-c4cnc([C@@H]5CCCN5C(=O)[C@H](NC(=O)N5CCCCC5)c5ccccc5)s4)cc3)cc2)s1)c1ccccc1)N1CCCCC1`, the 50% cytotoxic concentration (CC50) was more than 50 µM.
Regarding `O=C(N[C@@H](C(=O)N1CCC[C@H]1c1ncc(-c2ccc(-c3ccc(-c4cnc([C@@H]5CCCN5C(=O)[C@H](NC(=O)C5CCCC5)c5ccccc5)s4)cc3)cc2)s1)c1ccccc1)C1CCCC1`, the cytotoxic concentration (CC50) is more than 50 µM.
With `CC(C)(C)[C@@H](NC(=O)C1CC1)C(=O)N1CCC[C@H]1c1ncc(-c2ccc(-c3ccc(-c4cnc([C@@H]5CCCN5C(=O)[C@H](NC(=O)C5CC5)C(C)(C)C)s4)cc3)cc2)s1` the figure was more than 50 µM.
With `O=C(N[C@@H](C(=O)N1CCC[C@H]1c1ncc(-c2ccc(-c3ccc(-c4cnc([C@@H]5CCCN5C(=O)[C@H](NC(=O)C5CCC5)c5ccccc5)s4)cc3)cc2)s1)c1ccccc1)C1CCC1` the figure was more than 50 µM; with `COC(=O)N[C@H](C(=O)N1CCC[C@H]1c1ncc(-c2ccc(-c3ccc(-c4cnc([C@@H]5CCCN5C(=O)[C@@H](NC(=O)OC)C(C)C)s4)cc3)cc2)s1)C(C)C`, more than 50 µM.
With `CC(C)[C@H](NC(=O)Oc1ccccc1)C(=O)N1CCC[C@H]1c1ncc(-c2ccc(-c3ccc(-c4cnc([C@@H]5CCCN5C(=O)[C@@H](NC(=O)Oc5ccccc5)C(C)C)s4)cc3)cc2)s1`, the 50% cytotoxic concentration (CC50) is more than 50 µM.
Take `CC(C)C(=O)N[C@H](C(=O)N1CCC[C@H]1c1ncc(-c2ccc(-c3ccc(-c4cnc([C@@H]5CCCN5C(=O)[C@H](NC(=O)C(C)C)c5ccccc5)s4)cc3)cc2)s1)c1ccccc1`: the CC50 was more than 50 µM.
With `O=C(N[C@@H](C(=O)N1CCC[C@H]1c1ncc(-c2ccc(-c3ccc(-c4cnc([C@@H]5CCCN5C(=O)[C@H](NC(=O)c5ccsc5)c5ccccc5)s4)cc3)cc2)s1)c1ccccc1)c1ccsc1`, the CC50 is more than 50 µM.
`O=C(CCN1CCCC1)N[C@H](C(=O)N1CCC[C@H]1c1ncc(-c2ccc(-c3ccc(-c4cnc([C@@H]5CCCN5C(=O)[C@H](NC(=O)CCN5CCCC5)c5ccccc5)s4)cc3)cc2)s1)c1ccccc1`: the CC50 is more than 50 µM.
With `CCCC[C@H](NC(=O)OC)C(=O)N1CCC[C@H]1c1ncc(-c2ccc(-c3ccc(-c4cnc([C@@H]5CCCN5C(=O)[C@H](CCCC)NC(=O)OC)s4)cc3)cc2)s1` the figure was more than 50 µM.
Regarding `COC(=O)N[C@H](C(=O)N1CCC[C@H]1c1ncc(-c2ccc(-c3ccc(-c4cnc([C@@H]5CCCN5C(=O)[C@@H](NC(=O)OC)C(C)(C)C)s4)cc3)cc2)s1)C(C)(C)C`, the CC50 was more than 50 µM.
`O=C(N[C@@H](C(=O)N1CCC[C@H]1c1ncc(-c2ccc(-c3ccc(-c4cnc([C@@H]5CCCN5C(=O)[C@H](NC(=O)N5CCOCC5)c5ccccc5)s4)cc3)cc2)s1)c1ccccc1)N1CCOCC1`: the CC50 is more than 50 µM.
For `COC(=O)N[C@H](C(=O)N1CCC[C@H]1c1ncc(-c2ccc(-c3ccc(-c4cnc([C@@H]5CCCN5C(=O)[C@H](NC(=O)OC)c5ccccc5)s4)cc3)cc2)s1)c1ccccc1`, the CC50 is more than 50 µM.
Consider `CCC[C@@H](NC(=O)C1CC1)C(=O)N1CCC[C@H]1c1ncc(-c2ccc(-c3ccc(-c4cnc([C@@H]5CCCN5C(=O)[C@@H](CCC)NC(=O)C5CC5)s4)cc3)cc2)s1`, for which the CC50 was more than 50 µM.
Take `COC(=O)N[C@H](C(=O)N1CCC[C@H]1c1ncc(-c2ccc(-c3ccc(-c4cnc([C@@H]5CCCN5C(=O)[C@@H](NC(=O)OC)c5ccccc5)s4)cc3)cc2)s1)c1ccccc1`: the cytotoxic concentration (CC50) was more than 50 µM.
Turning to `CCCCC(=O)N[C@@H](C(=O)N1CCC[C@H]1c1ncc(-c2ccc(-c3ccc(-c4cnc([C@@H]5CCCN5C(=O)[C@H](NC(=O)CCCC)c5ccccc5)s4)cc3)cc2)s1)c1ccccc1`, the CC50 is more than 50 µM.
Turning to `O=C(N[C@H](C(=O)N1CCC[C@H]1c1ncc(-c2ccc(-c3ccc(-c4cnc([C@@H]5CCCN5C(=O)[C@H](NC(=O)C5CCCCC5)c5ccccc5)s4)cc3)cc2)s1)c1ccccc1)C1CCCCC1`, the CC50 was more than 50 µM.
Consider `CC[C@H](NC(=O)OC)C(=O)N1CCC[C@H]1c1ncc(-c2ccc(-c3ccc(-c4cnc([C@@H]5CCCN5C(=O)[C@H](CC)NC(=O)OC)s4)cc3)cc2)s1`, for which the cytotoxic concentration (CC50) was more than 50 µM.
`CCCCCC(=O)N[C@@H](C(=O)N1CCC[C@H]1c1ncc(-c2ccc(-c3ccc(-c4cnc([C@@H]5CCCN5C(=O)[C@H](NC(=O)CCCCC)c5ccccc5)s4)cc3)cc2)s1)c1ccccc1`: the cytotoxic concentration (CC50) was more than 50 µM.
Consider `CN(C)CCC(=O)N[C@H](C(=O)N1CCC[C@H]1c1ncc(-c2ccc(-c3ccc(-c4cnc([C@@H]5CCCN5C(=O)[C@H](NC(=O)CCN(C)C)c5ccccc5)s4)cc3)cc2)s1)c1ccccc1`, for which the half-maximal cytotoxic concentration (CC50) is more than 50 µM.
On to `O=C(CCN1CCCCC1)N[C@H](C(=O)N1CCC[C@H]1c1ncc(-c2ccc(-c3ccc(-c4cnc([C@@H]5CCCN5C(=O)[C@H](NC(=O)CCN5CCCCC5)c5ccccc5)s4)cc3)cc2)s1)c1ccccc1`, for which the 50% cytotoxic concentration (CC50) was more than 50 µM.
In the case of `CC(=O)N[C@@H](C(=O)N1CCC[C@H]1c1ncc(-c2ccc(-c3ccc(-c4cnc([C@@H]5CCCN5C(=O)[C@H](NC(C)=O)c5ccccc5)s4)cc3)cc2)s1)c1ccccc1`, the cytotoxic concentration (CC50) is more than 50 µM.
Regarding `O=C(CCN1CCOCC1)N[C@@H](C(=O)N1CCC[C@H]1c1ncc(-c2ccc(-c3ccc(-c4cnc([C@@H]5CCCN5C(=O)[C@H](NC(=O)CCN5CCOCC5)c5ccccc5)s4)cc3)cc2)s1)c1ccccc1`, the half-maximal cytotoxic concentration (CC50) is more than 50 µM.
Regarding `CN1CCN(CCC(=O)N[C@@H](C(=O)N2CCC[C@H]2c2ncc(-c3ccc(-c4ccc(-c5cnc([C@@H]6CCCN6C(=O)[C@H](NC(=O)CCN6CCN(C)CC6)c6ccccc6)s5)cc4)cc3)s2)c2ccccc2)CC1`, the half-maximal cytotoxic concentration (CC50) was more than 50 µM.
